According to ChEMBL document CHEMBL3763112, “Novel leucine ureido derivatives as aminopeptidase N inhibitors. Design, synthesis and activity evaluation” (Eur J Med Chem, 2016):
pIC50: −log10 of the molar value. The source made the active and inactive calls. No cut-off for these calls is given here.

Assays:
Aminopeptidase N [1] = target: T1, Aminopeptidase N (Sus scrofa, UniProt P15145); test: Inhibition of APN in porcine kidney microsomes preincubated for 5 mins before L-leu-p-nitroanilide substrate addition for 30 mins by plate reader analysis
T1 sequence (P15145 whole entry): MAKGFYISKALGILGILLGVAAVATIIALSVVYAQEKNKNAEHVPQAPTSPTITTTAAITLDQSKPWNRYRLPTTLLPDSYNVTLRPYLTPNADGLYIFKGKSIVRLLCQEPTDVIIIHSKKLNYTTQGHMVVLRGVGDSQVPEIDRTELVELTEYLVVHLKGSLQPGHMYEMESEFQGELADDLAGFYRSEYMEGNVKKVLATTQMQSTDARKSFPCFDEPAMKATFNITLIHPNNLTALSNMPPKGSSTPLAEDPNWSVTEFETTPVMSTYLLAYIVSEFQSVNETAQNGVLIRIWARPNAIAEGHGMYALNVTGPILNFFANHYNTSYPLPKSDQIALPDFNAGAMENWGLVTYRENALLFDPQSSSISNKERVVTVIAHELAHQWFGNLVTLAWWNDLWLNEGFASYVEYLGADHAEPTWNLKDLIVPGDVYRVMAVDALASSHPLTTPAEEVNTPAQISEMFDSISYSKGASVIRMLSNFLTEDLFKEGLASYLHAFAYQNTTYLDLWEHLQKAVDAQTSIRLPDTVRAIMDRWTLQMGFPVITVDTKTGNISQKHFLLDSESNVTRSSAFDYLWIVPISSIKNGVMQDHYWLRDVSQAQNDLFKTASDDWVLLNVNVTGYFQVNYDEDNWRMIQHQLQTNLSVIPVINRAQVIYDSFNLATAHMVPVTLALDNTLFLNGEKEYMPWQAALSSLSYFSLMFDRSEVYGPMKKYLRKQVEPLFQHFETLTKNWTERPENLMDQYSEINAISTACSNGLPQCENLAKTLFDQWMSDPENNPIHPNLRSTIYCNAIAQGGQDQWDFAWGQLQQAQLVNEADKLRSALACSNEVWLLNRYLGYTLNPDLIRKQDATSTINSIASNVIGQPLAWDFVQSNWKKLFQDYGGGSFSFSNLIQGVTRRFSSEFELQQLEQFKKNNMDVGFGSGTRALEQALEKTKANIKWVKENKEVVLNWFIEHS

[2] = target: Histone deacetylase (HDAC1 and HDAC2) (Homo sapiens, UniProt Q13547+Q92769); test: Inhibition of HDAC1/HDAC2 in human HeLa cells nuclear extract preincubated for 5 mins before Boc-Lys (acetyl)-AMC substrate addition for 30 mins by microplate reader analysis; assay type: cell-based
Aminopeptidase N [3] = target: Aminopeptidase N (Homo sapiens, UniProt P15144); test: Inhibition of APN in human ES2 cells preincubated for 5 mins before L-leu-p-nitroanilide substrate addition for 1 hr by photometry; assay type: cell-based
Chain of Aminopeptidase N (Homo sapiens, UniProt P15144) (P15144 whole entry): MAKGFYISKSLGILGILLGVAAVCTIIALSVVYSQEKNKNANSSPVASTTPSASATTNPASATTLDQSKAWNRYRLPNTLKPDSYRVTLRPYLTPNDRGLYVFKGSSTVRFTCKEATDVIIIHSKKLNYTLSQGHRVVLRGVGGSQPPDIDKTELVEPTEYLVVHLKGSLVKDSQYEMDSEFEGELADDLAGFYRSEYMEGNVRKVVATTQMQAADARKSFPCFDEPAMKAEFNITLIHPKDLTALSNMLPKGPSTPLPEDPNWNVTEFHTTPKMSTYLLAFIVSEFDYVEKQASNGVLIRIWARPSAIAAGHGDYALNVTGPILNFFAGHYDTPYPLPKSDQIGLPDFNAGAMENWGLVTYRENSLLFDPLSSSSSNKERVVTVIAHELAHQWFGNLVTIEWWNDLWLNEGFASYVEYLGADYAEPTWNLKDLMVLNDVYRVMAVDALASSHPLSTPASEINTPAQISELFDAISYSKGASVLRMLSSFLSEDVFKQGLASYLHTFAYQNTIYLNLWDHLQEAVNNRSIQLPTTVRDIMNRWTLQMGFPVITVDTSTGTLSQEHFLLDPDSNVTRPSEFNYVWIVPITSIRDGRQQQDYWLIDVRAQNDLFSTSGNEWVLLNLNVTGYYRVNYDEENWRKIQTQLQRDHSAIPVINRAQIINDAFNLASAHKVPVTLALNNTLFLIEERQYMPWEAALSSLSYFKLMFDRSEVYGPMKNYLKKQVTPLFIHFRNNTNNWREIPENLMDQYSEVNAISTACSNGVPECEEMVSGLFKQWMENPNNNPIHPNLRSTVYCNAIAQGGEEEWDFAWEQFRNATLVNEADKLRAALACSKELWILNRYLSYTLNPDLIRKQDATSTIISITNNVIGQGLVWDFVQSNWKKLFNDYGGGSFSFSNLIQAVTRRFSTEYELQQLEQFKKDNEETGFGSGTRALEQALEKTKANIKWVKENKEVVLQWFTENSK
Method in brief: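 ES-2 ovarian clear cell carcinoma cell suspension (1 × 10^5 cells/well) used as the APN source in 10 mM PBS pH 7.4; inhibitors in buffer with 0.2% DMSO final. Pre-incubation 5 min at room temperature, then L-Leu-p-nitroanilide added, 1 h at 37 °C. Supernatant after centrifugation read by UV-Vis spectrophotometry; IC50 from regression of concentration/inhibition-rate data.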

ES2 = test: Antiinvasive activity against human ES2 cells assessed as reduction in cell invasion at 150 uM after 8 hrs by crystal violet staining based Matrigel assay; assay type: functional
Method in brief: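 Matrigel-coated transwell chambers rehydrated 2 h in RPMI-1640 + 1% FBS; lower chamber RPMI-1640 + 10% FBS. Compounds in 1% FBS medium added to the upper chamber with ES-2 cells (1 × 10^5/well) at the same time; invasion 8 h at 37 °C. Non-invaded cells swabbed off; remaining cells fixed, stained with 0.1% crystal violet, counted in five random fields (×100) per insert; mean of three independent experiments.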

H22 = test: Antimetastasis activity against mouse H22 cells implanted in mouse assessed as inhibition of tumour growth at 80 mg/kg/day, po administered 6 days/week for 2 weeks; assay type: functional
Method in brief: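 H22 tumour cells given to mice via the caudal vein; animals randomly divided into 3 groups. Control received the same volume of excipient; the other groups received inhibitor orally at 80 mg/kg/day, 6 days/week for 2 weeks.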

SMILES	pIC50 (Aminopeptidase N [1])	IC50 [2] [nM]	pIC50 (Aminopeptidase N [3])	inhibition (ES2)	inhibition in vivo at 80 mg/kg/day (H22) [%]
CC(C)C[C@H](NC(=O)Nc1ccc(F)cc1F)C(=O)NO	6.47	> 100000	–	–	–
Cc1ccc(CNC(=O)N[C@@H](CC(C)C)C(=O)NO)cc1C	6.36	> 100000	–	–	–
COc1ccc(NC(=O)N[C@@H](CC(C)C)C(=O)NO)cc1F	6.38	> 100000	–	–	–
CC(C)C[C@H](NC(=O)NCc1ccc(F)c(F)c1)C(=O)NO	6.38	> 100000	–	–	–
COc1ccc(NC(=O)N[C@@H](CC(C)C)C(=O)NO)c(OC)c1	6.34	> 100000	–	–	–
CC(C)C[C@H](NC(=O)Nc1ccccc1)C(=O)NO	–	> 100000	–	–	–
CC(C)C[C@H](NC(=O)NCc1c(F)cccc1F)C(=O)NO	6.16	> 100000	–	–	–
CC(C)C[C@H](NC(=O)[C@@H](O)[C@H](N)Cc1ccccc1)C(=O)O [UBENIMEX]	–	> 100000	–	Active	75.9
CC(C)C[C@H](NC(=O)NCc1ccc(F)cc1F)C(=O)NO	6.48	> 100000	–	–	–
Cc1ccc(NC(=O)N[C@@H](CC(C)C)C(=O)NO)c(C)c1	6.74	> 100000	–	–	–
CC(C)C[C@H](NC(=O)Nc1c(F)cccc1F)C(=O)NO	6.64	> 100000	–	–	–
CC(C)C[C@H](NC(=O)NCc1c(Cl)cccc1Cl)C(=O)NO	6.24	> 100000	–	–	–
CC(C)C[C@H](NC(=O)Nc1ccc(Cl)cc1Cl)C(=O)NO	6.25	> 100000	–	–	–
COc1ccc(CNC(=O)N[C@@H](CC(C)C)C(=O)NO)c(OC)c1	6.34	> 100000	–	–	–

Second part, led by results:

pIC50 (Aminopeptidase N [1])	IC50 [2] [nM]	pIC50 (Aminopeptidase N [3])	SMILES	inhibition (ES2)	inhibition in vivo at 80 mg/kg/day (H22) [%]
7.52	> 100000	6.55	CCc1cccc(CC)c1NC(=O)N[C@@H](CC(C)C)C(=O)NO	Active	–
7.05	> 100000	–	Cc1ccc(NC(=O)N[C@@H](CC(C)C)C(=O)NO)cc1Cl	–	–
7.15	> 100000	–	Cc1cccc(CNC(=O)N[C@@H](CC(C)C)C(=O)NO)c1C	–	–
7.30	> 100000	–	CC(C)C[C@H](NC(=O)Nc1c(C(C)C)cccc1C(C)C)C(=O)NO	–	–
7.10	> 100000	–	Cc1cc(C)c(NC(=O)N[C@@H](CC(C)C)C(=O)NO)c(C)c1	–	–
7.70	> 100000	6.92	Cc1cccc(C)c1NC(=O)N[C@@H](CC(C)C)C(=O)NO	Active	91.7
